Assay results reported in ChEMBL document CHEMBL1926588, “Sulfur and selenium derivatives of quinazoline and pyrido[2,3-d]pyrimidine: synthesis and study of their potential cytotoxic activity in vitro” (Eur J Med Chem, 2012).

Experiments:
[1] = tested on: MCF7; test: Induction of apoptosis in human MCF7 cells assessed as cell death at 1 uM after 24 hrs by TUNEL analysis (reference value: 6.12 +/- 1.61%); type: functional
[2] = tested on: MCF7; test: Induction of apoptosis in human MCF7 cells assessed as cell death at 5 uM after 24 hrs by TUNEL analysis (reference value: 9.28 +/- 1.71%); type: functional
[3] = tested on: MCF7; test: Induction of apoptosis in human MCF7 cells assessed as cell death at 10 uM after 24 hrs by TUNEL analysis (reference value: 9.82 +/- 2.62%); type: functional
[4] = tested on: MCF7; test: Induction of apoptosis in human MCF7 cells assessed as cell death at 15 uM after 24 hrs by TUNEL analysis (reference value: 5.13 +/- 4.32%); type: functional
[5] = tested on: MCF7; test: Induction of apoptosis in human MCF7 cells assessed as cell death at 20 uM after 24 hrs by TUNEL analysis (reference value: 9.56 +/- 1.38%); type: functional
[6] = tested on: MCF7; test: Induction of apoptosis in human MCF7 cells assessed as cell death at 10 uM after 4 hrs by TUNEL analysis (reference value: 5.85 +/- 5.21%); type: functional
[7] = tested on: MCF7; test: Induction of apoptosis in human MCF7 cells assessed as cell death at 10 uM after 12 hrs by TUNEL analysis (reference value: 6.02 +/- 0.85%); type: functional
[8] = tested on: MCF7; test: Induction of apoptosis in human MCF7 cells assessed as cell death at 10 uM after 48 hrs by TUNEL analysis (reference value: 4.23 +/- 1.99%); type: functional
[9] = tested on: MCF7; test: Induction of apoptosis in human MCF7 cells assessed as cell death at 10 uM by TUNEL analysis; type: functional, cell-based; conditions: TDE = time-dependent effect
[10] = tested on: MCF7; test: Induction of apoptosis in human MCF7 cells assessed as cell death at 5 uM after 24 hrs by TUNEL analysis relative to control; type: functional
[11] = tested on: MCF7; test: Induction of apoptosis in human MCF7 cells assessed as cell death at 20 uM after 24 hrs by TUNEL analysis relative to control; type: functional
[12] = tested on: MCF7; test: Cell cycle arrest in human MCF7 cells assessed as accumulation at subG1 phase at 15 uM after 4 hrs by propidium iodide staining-based flow cytometric analysis (reference value: 5.90 +/- 1.36%); type: functional
[13] = tested on: MCF7; test: Cell cycle arrest in human MCF7 cells assessed as accumulation at subG1 phase at 15 uM after 12 hrs by propidium iodide staining-based flow cytometric analysis (reference value: 2.17 +/- 0.24%); type: functional
[14] = tested on: MCF7; test: Cell cycle arrest in human MCF7 cells assessed as accumulation at subG1 phase at 15 uM after 24 hrs by propidium iodide staining-based flow cytometric analysis (reference value: 2.93 +/- 0.54%); type: functional
[15] = tested on: MCF7; test: Cell cycle arrest in human MCF7 cells assessed as accumulation at G0/G1 phase at 15 uM after 4 hrs by propidium iodide staining-based flow cytometric analysis (reference value: 49.38 +/- 4.74%); type: functional
[16] = tested on: MCF7; test: Cell cycle arrest in human MCF7 cells assessed as accumulation at G0/G1 phase at 15 uM after 12 hrs by propidium iodide staining-based flow cytometric analysis (reference value: 57.34 +/- 1.64%); type: functional
[17] = tested on: MCF7; test: Cell cycle arrest in human MCF7 cells assessed as accumulation at G0/G1 phase at 15 uM after 24 hrs by propidium iodide staining-based flow cytometric analysis (reference value: 51.83 +/- 5.64%); type: functional
[18] = tested on: MCF7; test: Cell cycle arrest in human MCF7 cells assessed as accumulation at S phase at 15 uM after 4 hrs by propidium iodide staining-based flow cytometric analysis (reference value: 19.09 +/- 4.54%); type: functional
[19] = tested on: MCF7; test: Cell cycle arrest in human MCF7 cells assessed as accumulation at S phase at 15 uM after 12 hrs by propidium iodide staining-based flow cytometric analysis (reference value: 17.07 +/- 4.00%); type: functional
[20] = tested on: MCF7; test: Cell cycle arrest in human MCF7 cells assessed as accumulation at S phase at 15 uM after 24 hrs by propidium iodide staining-based flow cytometric analysis (reference value: 12.39 +/- 1.54%); type: functional
[21] = tested on: MCF7; test: Cell cycle arrest in human MCF7 cells assessed as accumulation at G2/M phase at 15 uM after 4 hrs by propidium iodide staining-based flow cytometric analysis (reference value: 21.60 +/- 5.37%); type: functional
[22] = tested on: MCF7; test: Cell cycle arrest in human MCF7 cells assessed as accumulation at G2/M phase at 15 uM after 12 hrs by propidium iodide staining-based flow cytometric analysis (reference value: 22.11 +/- 3.86%); type: functional
[23] = tested on: MCF7; test: Cell cycle arrest in human MCF7 cells assessed as accumulation at G2/M phase at 15 uM after 24 hrs by propidium iodide staining-based flow cytometric analysis (reference value: 32.37 +/- 7.73%); type: functional
[24] = Permeability of the compound across human Caco2 cells; type: ADME, cell-based; conditions: Caco-2, read-out: permeability
[25] = tested on: CCRF-CEM; test: Cytotoxicity against human CCRF-CEM cells after 72 hrs by MTT assay; type: functional
Summary of the method: (§1)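 MTT read-out after 72 h exposure at 37 °C in humidified 5% CO2, with five concentrations between 0.01 and 100. GI50 is 50% growth reduction versus untreated controls, TGI is complete growth inhibition, and LC50 is the concentration killing 50% of cells. Minimum three independent experiments.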

[26] = tested on: HT-29; test: Cytotoxicity against human HT-29 cells after 72 hrs by MTT assay; type: functional; conditions: HT-29, 72 h; summary of the method: as §1
[27] = Cytotoxicity against human HTB-54 cells after 72 hrs by MTT assay; type: functional; conditions: HTB-54, 72 h; summary of the method: as §1
[28] = tested on: MCF7; test: Cytotoxicity against human MCF7 cells after 72 hrs by MTT assay; type: functional; conditions: MCF7, 72 h; summary of the method: as §1
[29] = Cytotoxicity against human 184B5 cells after 72 hrs by MTT assay; type: cell-based; summary of the method: as §1
[30] = read-out: LC50 (the source's name)

[SeH]c1nc([SeH])c2ccccc2n1
Activity [1]: 2.76%
Activity [2]: 16.32%
Activity [3]: 27.29%
Activity [4]: 76.82%
Activity [5]: 87.55%
Activity [6]: 6.01%
Activity [7]: 12.26%
Activity [8]: 58.31%
Activity [9]: tde
fold change (FC) [10]: 1.7
fold change (FC) [11]: 9
Activity [12]: 3.98%
Activity [13]: 2.37%
Activity [14]: 3.46%
Activity [15]: 52.09%
Activity [16]: 56.21%
Activity [17]: 47.77%
Activity [18]: 23.29%
Activity [19]: 18.36%
Activity [20]: 15.75%
Activity [21]: 21.21%
Activity [22]: 25.63%
Activity [23]: 34.67%
Papp [24]: 4.67 ×10⁻⁶ cm/s
GI50 [25]: 2.99 µM
TGI [25]: 6.01 µM
CC50 [25, 30]: 9.03 µM
GI50 [26]: 8.98 µM
TGI [26]: 45.2 µM
CC50 [26, 30]: 87.9 µM
GI50 [27]: 5.98 µM
TGI [27]: 65.9 µM
CC50 [27, 30]: > 100 µM
GI50 [28]: 2.92 µM
LC50 [28]: > 100 µM
TGI [28]: 22.9 µM
GI50 at 72 h ([29]; 184B5 cells): 0.49 µM
LC50 ([29]; 184b5, 72 h): 6.63 µM
TGI ([29]; 184b5, 72 h): 2.5 µM
